Data on 1 compound can be found in ChEMBL document CHEMBL4145462, “Nitrogen-containing ecdysteroid derivatives vs. multi-drug resistance in cancer: Preparation and antitumor activity of oximes, oxime ethers and a lactam” (Eur J Med Chem, 2018).

For the first test, the system named is SiHa. Description: Antiproliferative activity against human SiHa cells after 72 hrs by MTT assay. The class given is functional, cell-based.
Details: not given
In a few lines: (§1)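 Cells grown in MEM with 10% FCS, 1% non-essential amino acids and 1% penicillin-streptomycin. Seeded at 5000 cells/well, exposed to 0.1–30.0 µM compound for 72 h. MTT (5 mg/ml solution) was then added for 4 h, formazan dissolved in DMSO, and absorbance read at 545 nm. Cisplatin served as positive control. IC50 came from sigmoidal dose–response fits (log inhibitor vs normalized response, variable slope).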
`CC(C)(O)CC[C@H]1OC(C)(C)O[C@]1(C)[C@H]1CC=C2C3=C/C(=N\OC(C)(C)C)[C@@H]4C[C@H]5OC(C)(C)O[C@H]5C[C@]4(C)[C@H]3CC[C@@]21C`: 14.2 µM corresponded to half-maximal inhibition (IC50).

System in the next test: not listed separately
Description: Synergistic cytotoxicity against mouse L5178 cells assessed as combination index at ED50 using 150:1 test compound to doxorubicin ratio after 48 hrs by MTT-based checkerboard microplate method. The class given is functional.
Details: not given
In outline: (§2)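 Checkerboard microplate combinations of compound with doxorubicin at constant molar ratios. 5 × 10^4 cells/well in McCoy's 5A, 48 h at 37°C, 5% CO2. MTT added to 0.5 mg/mL final for 4 h, SDS/HCl overnight, OD read at 540 and 630 nm. Combination indices derived per ratio for 50%, 75% and 90% growth inhibition by median-effect analysis.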
In the case of `CC(C)(O)CC[C@H]1OC(C)(C)O[C@]1(C)[C@H]1CC=C2C3=C/C(=N\OC(C)(C)C)[C@@H]4C[C@H]5OC(C)(C)O[C@H]5C[C@]4(C)[C@H]3CC[C@@]21C`, the CI is 0.28.

System in another test: not listed separately
Put plainly: Synergistic cytotoxicity against mouse L5178 cells expressing human ABCB1 assessed as combination index at ED90 using 7.5:1 test compound to doxorubicin ratio after 48 hrs by MTT-based checkerboard microplate method.
Details: not given
The class given is functional. In outline:
as §2
In the case of `CC(C)(O)CC[C@H]1OC(C)(C)O[C@]1(C)[C@H]1CC=C2C3=C/C(=N\OC(C)(C)C)[C@@H]4C[C@H]5OC(C)(C)O[C@H]5C[C@]4(C)[C@H]3CC[C@@]21C`, the CI turned out to be 0.23.

System in the next test: not listed separately
Description: Synergistic cytotoxicity against mouse L5178 cells expressing human ABCB1 assessed as combination index at ED90 using 30:1 test compound to doxorubicin ratio after 48 hrs by MTT-based checkerboard microplate method.
Details: not given
The class given is functional. In outline: as §2
With `CC(C)(O)CC[C@H]1OC(C)(C)O[C@]1(C)[C@H]1CC=C2C3=C/C(=N\OC(C)(C)C)[C@@H]4C[C@H]5OC(C)(C)O[C@H]5C[C@]4(C)[C@H]3CC[C@@]21C`, the CI is given as 0.41.

System in another test: not listed separately
Description: Synergistic cytotoxicity against mouse L5178 cells expressing human ABCB1 assessed as combination index at ED75 using 15:1 test compound to doxorubicin ratio after 48 hrs by MTT-based checkerboard microplate method. The class given is functional.
Details: not given
In outline: as §2
Regarding `CC(C)(O)CC[C@H]1OC(C)(C)O[C@]1(C)[C@H]1CC=C2C3=C/C(=N\OC(C)(C)C)[C@@H]4C[C@H]5OC(C)(C)O[C@H]5C[C@]4(C)[C@H]3CC[C@@]21C`, the CI turned out to be 0.27.

System in the next test: not listed separately
Put plainly: Synergistic cytotoxicity against mouse L5178 cells expressing human ABCB1 assessed as combination index at ED75 using 3.75:1 test compound to doxorubicin ratio after 48 hrs by MTT-based checkerboard microplate method.
Details: not given
In kind it is functional. In outline: as §2
In the case of `CC(C)(O)CC[C@H]1OC(C)(C)O[C@]1(C)[C@H]1CC=C2C3=C/C(=N\OC(C)(C)C)[C@@H]4C[C@H]5OC(C)(C)O[C@H]5C[C@]4(C)[C@H]3CC[C@@]21C`, the CI is reported as 0.26.

System in a further test: not listed separately
Description: Synergistic cytotoxicity against mouse L5178 cells assessed as combination index at ED90 using 300:1 test compound to doxorubicin ratio after 48 hrs by MTT-based checkerboard microplate method. In kind it is functional.
Details: not given
In a few lines: as §2
Take `CC(C)(O)CC[C@H]1OC(C)(C)O[C@]1(C)[C@H]1CC=C2C3=C/C(=N\OC(C)(C)C)[C@@H]4C[C@H]5OC(C)(C)O[C@H]5C[C@]4(C)[C@H]3CC[C@@]21C`: the CI was determined as 1.02.

System in the next test: not listed separately
Description: Synergistic cytotoxicity against mouse L5178 cells assessed as combination index at ED50 using 75:1 test compound to doxorubicin ratio after 48 hrs by MTT-based checkerboard microplate method. In kind it is functional.
Details: not given
In outline:
as §2
Consider `CC(C)(O)CC[C@H]1OC(C)(C)O[C@]1(C)[C@H]1CC=C2C3=C/C(=N\OC(C)(C)C)[C@@H]4C[C@H]5OC(C)(C)O[C@H]5C[C@]4(C)[C@H]3CC[C@@]21C`, for which the CI is listed as 1.31.

Another test has as its system HeLa. Put plainly: Antiproliferative activity against human HeLa cells after 72 hrs by MTT assay. The class given is functional, cell-based.
Details: not given
In outline: as §1
A general note: Formazan colour is commonly taken as a measure of viable cells.
As to `CC(C)(O)CC[C@H]1OC(C)(C)O[C@]1(C)[C@H]1CC=C2C3=C/C(=N\OC(C)(C)C)[C@@H]4C[C@H]5OC(C)(C)O[C@H]5C[C@]4(C)[C@H]3CC[C@@]21C`, the IC50 (commonly the midpoint of a concentration-inhibition curve) is 26.1 µM.

System in another test: not listed separately
Put plainly: Cytotoxicity against mouse L5178 cells expressing human ABCB1 after 48 hrs by MTT assay. Conditions: L5178, 48 h. The class given is functional, cell-based. In outline:
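Parental mouse lymphoma L5178 and the MDR line made by pHa MDR1/A retrovirus transfection, selected with 60 µg/L colchicine. Grown in McCoy's 5A with horse serum at 37°C, 5% CO2. 5 x 10^4 cells/well, serial compound dilutions, 48 h. MTT added to 0.5 mg/mL final for 4 h, then 10% SDS in 0.01 M HCl overnight, OD read at 540 and 630 nm. IC50 taken as median cytotoxic activity (Dm) from control lanes of checkerboard plates, n=2.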
Regarding `CC(C)(O)CC[C@H]1OC(C)(C)O[C@]1(C)[C@H]1CC=C2C3=C/C(=N\OC(C)(C)C)[C@@H]4C[C@H]5OC(C)(C)O[C@H]5C[C@]4(C)[C@H]3CC[C@@]21C`, the half-inhibitory concentration (IC50) is 65.4 µM.

System in a further test: not listed separately
Description: Synergistic cytotoxicity against mouse L5178 cells assessed as combination index at ED75 using 75:1 test compound to doxorubicin ratio after 48 hrs by MTT-based checkerboard microplate method. The class given is functional.
Details: not given
In outline: as §2
Take `CC(C)(O)CC[C@H]1OC(C)(C)O[C@]1(C)[C@H]1CC=C2C3=C/C(=N\OC(C)(C)C)[C@@H]4C[C@H]5OC(C)(C)O[C@H]5C[C@]4(C)[C@H]3CC[C@@]21C`: the CI turned out to be 1.03.

System in a further test: not listed separately
Put plainly: Synergistic cytotoxicity against mouse L5178 cells assessed as combination index at ED75 using 37.5:1 test compound to doxorubicin ratio after 48 hrs by MTT-based checkerboard microplate method. The class given is functional.
Details: not given
In outline:
as §2
For the compound `CC(C)(O)CC[C@H]1OC(C)(C)O[C@]1(C)[C@H]1CC=C2C3=C/C(=N\OC(C)(C)C)[C@@H]4C[C@H]5OC(C)(C)O[C@H]5C[C@]4(C)[C@H]3CC[C@@]21C`, the CI turned out to be 0.85.

System in a further test: not listed separately
Description: Synergistic cytotoxicity against mouse L5178 cells expressing human ABCB1 assessed as combination index at ED75 using 60:1 test compound to doxorubicin ratio after 48 hrs by MTT-based checkerboard microplate method. The class given is functional.
Details: not given
In outline:
as §2
Regarding `CC(C)(O)CC[C@H]1OC(C)(C)O[C@]1(C)[C@H]1CC=C2C3=C/C(=N\OC(C)(C)C)[C@@H]4C[C@H]5OC(C)(C)O[C@H]5C[C@]4(C)[C@H]3CC[C@@]21C`, the CI is given as 0.57.

System in a further test: not listed separately
Description: Synergistic cytotoxicity against mouse L5178 cells assessed as combination index at ED90 using 600:1 test compound to doxorubicin ratio after 48 hrs by MTT-based checkerboard microplate method. The class given is functional.
Details: not given
In outline: as §2
For the compound `CC(C)(O)CC[C@H]1OC(C)(C)O[C@]1(C)[C@H]1CC=C2C3=C/C(=N\OC(C)(C)C)[C@@H]4C[C@H]5OC(C)(C)O[C@H]5C[C@]4(C)[C@H]3CC[C@@]21C`, the CI is 0.98.
